How the values were obtained:
[1] = molecular target: 3-phosphoinositide-dependent protein kinase 1 (Homo sapiens) (UniProt O15530); assay: Inhibition of human PDK1 assessed as residual activity at 1 uM relative to control
[2] = molecular target: ALK tyrosine kinase receptor (Homo sapiens) (UniProt Q9UM73); assay: Inhibition of human ALK assessed as residual activity at 1 uM relative to control
SK-MEL-28 = assay: Antiproliferative activity against human SK-MEL-28 cells after 3 days by sulforhodamine B assay; format: functional; settings: SK-MEL-28, 72 h
In short: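 Tested in the NCI 60 cell line panel. GI50 is the concentration giving 50% inhibition of cell growth, and values are the mean of two series of tests.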

[3] = molecular target: Tyrosine-protein kinase Mer (Homo sapiens) (UniProt Q12866); assay: Inhibition of human Mer assessed as residual activity at 1 uM relative to control
Tyrosine-protein kinase Mer (Homo sapiens), sequence (Q12866 whole entry): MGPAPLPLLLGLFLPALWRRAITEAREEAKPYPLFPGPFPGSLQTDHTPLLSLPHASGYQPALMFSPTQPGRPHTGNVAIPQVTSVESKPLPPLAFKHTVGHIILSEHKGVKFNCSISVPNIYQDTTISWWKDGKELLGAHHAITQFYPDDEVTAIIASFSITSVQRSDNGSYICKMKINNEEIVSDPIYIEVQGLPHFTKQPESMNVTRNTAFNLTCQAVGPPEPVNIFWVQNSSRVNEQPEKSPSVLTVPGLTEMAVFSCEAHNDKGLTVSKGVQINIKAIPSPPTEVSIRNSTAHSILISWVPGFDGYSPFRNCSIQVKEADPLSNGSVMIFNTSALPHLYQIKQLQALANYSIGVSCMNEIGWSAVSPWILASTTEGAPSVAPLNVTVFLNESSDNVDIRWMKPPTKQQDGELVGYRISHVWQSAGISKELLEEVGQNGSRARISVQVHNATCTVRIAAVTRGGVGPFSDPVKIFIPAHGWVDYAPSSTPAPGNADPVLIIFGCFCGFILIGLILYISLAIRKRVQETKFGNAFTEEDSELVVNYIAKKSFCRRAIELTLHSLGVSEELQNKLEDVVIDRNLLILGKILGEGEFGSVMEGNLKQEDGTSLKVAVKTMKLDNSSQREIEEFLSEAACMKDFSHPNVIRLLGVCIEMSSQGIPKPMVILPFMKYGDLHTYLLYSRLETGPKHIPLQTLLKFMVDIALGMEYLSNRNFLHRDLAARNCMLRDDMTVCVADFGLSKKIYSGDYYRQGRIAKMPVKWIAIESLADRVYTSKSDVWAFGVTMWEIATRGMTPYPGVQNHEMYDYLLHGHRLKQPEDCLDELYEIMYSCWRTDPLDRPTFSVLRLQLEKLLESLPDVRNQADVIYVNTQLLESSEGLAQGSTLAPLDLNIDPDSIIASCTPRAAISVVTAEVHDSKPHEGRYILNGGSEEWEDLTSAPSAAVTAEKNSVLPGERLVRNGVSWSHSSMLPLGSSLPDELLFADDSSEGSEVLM

[4] = molecular target: CDK7/Cyclin H/MNAT1 (Homo sapiens) (UniProt P51946+P50613+P51948); assay: Inhibition of human CDK7/cyclinH/MAT1 assessed as residual activity at 1 uM relative to control; format: protein-complex assay
TK-10 = assay: Antiproliferative activity against human TK10 cells after 3 days by sulforhodamine B assay; format: functional; settings: TK-10, 72 h
[5] = molecular target: Serine/threonine-protein kinase Chk2 (Homo sapiens) (UniProt O96017); assay: Inhibition of CHK2 (unknown origin) assessed as residual activity at 1 uM relative to control
MCF7 [6] = assay: Cell cycle arrest in human MCF7 cells assessed as accumulation at G1 phase at 0.25 uM after 24 hrs using propidium iodide staining by FACS analysis (reference value: 57.74%); format: functional
[7] = molecular target: Ephrin type-B receptor 2 (Homo sapiens) (UniProt P29323); assay: Inhibition of human EphB2 assessed as residual activity at 1 uM relative to control
Ephrin type-B receptor 2 (Homo sapiens), sequence (P29323 whole entry): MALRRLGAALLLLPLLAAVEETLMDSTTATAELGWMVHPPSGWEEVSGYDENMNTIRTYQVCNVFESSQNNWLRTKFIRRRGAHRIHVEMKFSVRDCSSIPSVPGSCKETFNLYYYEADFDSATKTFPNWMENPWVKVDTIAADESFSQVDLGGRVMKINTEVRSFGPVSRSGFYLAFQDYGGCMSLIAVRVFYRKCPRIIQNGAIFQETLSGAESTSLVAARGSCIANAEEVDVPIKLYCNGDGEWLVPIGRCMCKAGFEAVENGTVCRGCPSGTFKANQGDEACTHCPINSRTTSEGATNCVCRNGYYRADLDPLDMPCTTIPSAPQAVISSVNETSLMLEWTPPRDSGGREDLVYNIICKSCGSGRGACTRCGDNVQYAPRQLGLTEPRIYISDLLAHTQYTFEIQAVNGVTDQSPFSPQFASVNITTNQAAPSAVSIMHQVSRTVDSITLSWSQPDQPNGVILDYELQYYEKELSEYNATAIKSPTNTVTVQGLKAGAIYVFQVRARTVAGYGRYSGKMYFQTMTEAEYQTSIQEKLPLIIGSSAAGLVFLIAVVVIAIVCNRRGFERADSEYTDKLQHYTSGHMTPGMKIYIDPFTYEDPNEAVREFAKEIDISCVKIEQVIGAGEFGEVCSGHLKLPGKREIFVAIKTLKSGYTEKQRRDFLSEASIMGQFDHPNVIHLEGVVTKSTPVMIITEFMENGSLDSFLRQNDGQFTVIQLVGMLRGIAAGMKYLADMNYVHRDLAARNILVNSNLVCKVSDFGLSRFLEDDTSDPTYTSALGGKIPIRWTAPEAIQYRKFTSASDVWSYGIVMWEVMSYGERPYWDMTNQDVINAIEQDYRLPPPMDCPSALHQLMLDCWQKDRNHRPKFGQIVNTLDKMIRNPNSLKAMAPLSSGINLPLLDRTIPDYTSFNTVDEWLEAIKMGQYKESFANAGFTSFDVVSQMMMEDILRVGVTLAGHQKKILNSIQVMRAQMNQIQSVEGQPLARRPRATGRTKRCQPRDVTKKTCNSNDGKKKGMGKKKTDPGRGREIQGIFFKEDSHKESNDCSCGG

[8] = molecular target: Serine/threonine-protein kinase 3 (Homo sapiens) (UniProt Q13188); assay: Inhibition of human MST2 assessed as residual activity at 1 uM relative to control
[9] = molecular target: Ribosomal protein S6 kinase alpha-5 (Homo sapiens) (UniProt O75582); assay: Inhibition of human MSK1 assessed as residual activity at 1 uM relative to control
[10] = molecular target: Receptor tyrosine-protein kinase erbB-2 (Homo sapiens) (UniProt P04626); assay: Inhibition of ERBB2 (unknown origin) assessed as residual activity at 10 uM relative to control
Receptor tyrosine-protein kinase erbB-2 (Homo sapiens), sequence (P04626 whole entry): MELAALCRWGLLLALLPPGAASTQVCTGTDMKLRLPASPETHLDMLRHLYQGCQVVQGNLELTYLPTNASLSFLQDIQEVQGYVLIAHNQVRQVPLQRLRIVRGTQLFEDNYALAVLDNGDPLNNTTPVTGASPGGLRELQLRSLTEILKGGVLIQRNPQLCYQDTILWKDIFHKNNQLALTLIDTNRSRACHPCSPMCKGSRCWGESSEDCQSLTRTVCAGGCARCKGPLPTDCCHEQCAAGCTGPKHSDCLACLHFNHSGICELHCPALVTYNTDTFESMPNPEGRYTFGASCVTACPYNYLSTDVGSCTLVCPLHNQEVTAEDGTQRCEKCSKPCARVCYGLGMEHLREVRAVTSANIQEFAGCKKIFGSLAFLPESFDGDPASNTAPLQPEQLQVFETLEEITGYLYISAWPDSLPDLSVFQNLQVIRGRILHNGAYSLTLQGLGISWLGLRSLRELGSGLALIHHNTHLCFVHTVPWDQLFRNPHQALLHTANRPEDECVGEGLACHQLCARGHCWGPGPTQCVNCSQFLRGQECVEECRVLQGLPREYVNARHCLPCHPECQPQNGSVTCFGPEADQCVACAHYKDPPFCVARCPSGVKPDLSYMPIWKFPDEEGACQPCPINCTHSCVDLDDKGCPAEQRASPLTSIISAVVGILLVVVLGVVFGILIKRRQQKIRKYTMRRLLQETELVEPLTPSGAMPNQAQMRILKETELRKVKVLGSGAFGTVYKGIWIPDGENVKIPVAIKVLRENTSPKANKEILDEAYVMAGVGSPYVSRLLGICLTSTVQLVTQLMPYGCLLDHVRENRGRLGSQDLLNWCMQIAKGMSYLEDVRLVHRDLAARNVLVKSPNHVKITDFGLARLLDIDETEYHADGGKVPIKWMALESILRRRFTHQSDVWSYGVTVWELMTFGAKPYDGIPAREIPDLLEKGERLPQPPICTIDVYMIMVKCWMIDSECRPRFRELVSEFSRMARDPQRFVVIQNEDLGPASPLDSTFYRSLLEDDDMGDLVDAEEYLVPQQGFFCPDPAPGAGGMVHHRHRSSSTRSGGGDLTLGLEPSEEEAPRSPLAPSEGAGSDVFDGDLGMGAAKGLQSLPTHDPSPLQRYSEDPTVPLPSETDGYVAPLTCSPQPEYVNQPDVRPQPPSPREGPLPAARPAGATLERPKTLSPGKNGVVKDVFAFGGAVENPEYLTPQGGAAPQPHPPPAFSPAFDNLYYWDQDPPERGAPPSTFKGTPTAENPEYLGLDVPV

[11] = molecular target: Activin receptor type-1B (Homo sapiens) (UniProt P36896); assay: Inhibition of human ALK4 assessed as residual activity at 1 uM relative to control
[12] = molecular target: MAP kinase-activated protein kinase 3 (Homo sapiens) (UniProt Q16644); assay: Inhibition of human MAPKAP-K3 assessed as residual activity at 1 uM relative to control
MAP kinase-activated protein kinase 3 (Homo sapiens), sequence (Q16644 whole entry, looked up): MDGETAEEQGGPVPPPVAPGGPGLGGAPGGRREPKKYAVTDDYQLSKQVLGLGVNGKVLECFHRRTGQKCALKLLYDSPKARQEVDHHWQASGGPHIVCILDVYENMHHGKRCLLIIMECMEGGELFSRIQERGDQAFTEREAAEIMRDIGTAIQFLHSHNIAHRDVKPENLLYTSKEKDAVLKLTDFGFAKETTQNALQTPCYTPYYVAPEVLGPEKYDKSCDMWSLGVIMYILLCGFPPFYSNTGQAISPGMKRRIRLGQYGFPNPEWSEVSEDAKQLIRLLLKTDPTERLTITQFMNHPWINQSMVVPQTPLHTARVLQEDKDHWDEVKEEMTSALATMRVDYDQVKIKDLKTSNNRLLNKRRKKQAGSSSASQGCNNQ

[13] = molecular target: Serine/threonine-protein kinase haspin (Homo sapiens) (UniProt Q8TF76); assay: Inhibition of human Haspin assessed as residual activity at 1 uM relative to control
[14] = molecular target: Serine/threonine-protein kinase D1 (Homo sapiens) (UniProt Q15139); assay: Inhibition of human PKCmu assessed as residual activity at 1 uM relative to control
[15] = molecular target: Inhibitor of nuclear factor kappa-B kinase subunit alpha (Homo sapiens) (UniProt O15111); assay: Inhibition of human IKKalpha assessed as residual activity at 1 uM relative to control
[16] = molecular target: Cyclin-dependent kinase 5/CDK5 activator 1 (Homo sapiens) (UniProt Q00535+Q15078); assay: Inhibition of CDK5/p35NCK (unknown origin) assessed as residual activity at 1 uM relative to control; format: protein-complex assay
Cyclin-dependent kinase 5/CDK5 activator 1 (Homo sapiens), sequence (Q00535 whole entry): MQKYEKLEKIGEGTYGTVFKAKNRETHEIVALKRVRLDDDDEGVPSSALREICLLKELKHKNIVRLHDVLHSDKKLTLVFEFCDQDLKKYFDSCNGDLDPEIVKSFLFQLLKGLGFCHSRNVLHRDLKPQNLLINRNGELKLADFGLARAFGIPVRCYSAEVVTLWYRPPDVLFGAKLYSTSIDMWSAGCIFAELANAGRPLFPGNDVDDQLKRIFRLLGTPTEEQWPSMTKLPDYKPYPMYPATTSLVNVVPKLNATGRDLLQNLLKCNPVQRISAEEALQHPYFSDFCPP
Cyclin-dependent kinase 5/CDK5 activator 1 (Homo sapiens), sequence (Q15078 99-307 partner limits assumed): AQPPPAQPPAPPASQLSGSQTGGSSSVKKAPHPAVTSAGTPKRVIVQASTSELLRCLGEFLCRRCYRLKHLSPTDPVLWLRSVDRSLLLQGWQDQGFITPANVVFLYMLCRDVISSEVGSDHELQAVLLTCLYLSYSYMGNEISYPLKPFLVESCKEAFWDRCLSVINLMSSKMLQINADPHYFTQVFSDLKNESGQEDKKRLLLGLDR

[17] = molecular target: Serine/threonine-protein kinase PLK2 (Homo sapiens) (UniProt Q9NYY3); assay: Inhibition of human Snk assessed as residual activity at 1 uM relative to control
Serine/threonine-protein kinase PLK2 (Homo sapiens), sequence (Q9NYY3 whole entry, looked up): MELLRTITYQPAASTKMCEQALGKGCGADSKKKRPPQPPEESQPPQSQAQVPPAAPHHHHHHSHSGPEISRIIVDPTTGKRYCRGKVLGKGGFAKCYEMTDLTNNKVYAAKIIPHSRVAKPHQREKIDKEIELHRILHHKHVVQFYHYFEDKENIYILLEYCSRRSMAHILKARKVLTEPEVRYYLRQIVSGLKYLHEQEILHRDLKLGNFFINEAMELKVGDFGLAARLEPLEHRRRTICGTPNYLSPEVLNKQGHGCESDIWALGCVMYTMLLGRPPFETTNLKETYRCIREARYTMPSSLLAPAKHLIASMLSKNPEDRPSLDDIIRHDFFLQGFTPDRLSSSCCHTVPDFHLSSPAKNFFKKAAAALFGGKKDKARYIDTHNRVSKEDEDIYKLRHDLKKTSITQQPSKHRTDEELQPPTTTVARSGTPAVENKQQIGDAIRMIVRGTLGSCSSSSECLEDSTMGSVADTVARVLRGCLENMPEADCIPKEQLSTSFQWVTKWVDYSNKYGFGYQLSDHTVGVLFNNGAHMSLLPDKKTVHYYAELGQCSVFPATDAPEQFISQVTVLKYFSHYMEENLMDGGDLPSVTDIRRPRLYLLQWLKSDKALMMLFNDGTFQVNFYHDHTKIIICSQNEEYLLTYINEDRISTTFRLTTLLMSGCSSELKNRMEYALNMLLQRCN

[18] = molecular target: Aurora kinase C (Homo sapiens) (UniProt Q9UQB9); assay: Inhibition of Aurora-C (unknown origin) assessed as residual activity at 10 uM relative to control
[19] = test system: Ribosomal protein S6 kinase alpha-6 (Homo sapiens); assay: Inhibition of human Rsk4 assessed as residual activity at 1 uM relative to control
[20] = molecular target: SRSF protein kinase 3 (Homo sapiens) (UniProt Q9UPE1); assay: Inhibition of human MSSK1 assessed as residual activity at 1 uM relative to control
SNB-75 = assay: Antiproliferative activity against human SNB75 cells after 3 days by sulforhodamine B assay; format: functional; settings: SNB-75, 72 h
[21] = molecular target: T1, Serine/threonine-protein kinase Chk1 (Homo sapiens) (UniProt O14757); assay: Inhibition of human CHK1 assessed as residual activity at 1 uM relative to control
T1 sequence (whole entry): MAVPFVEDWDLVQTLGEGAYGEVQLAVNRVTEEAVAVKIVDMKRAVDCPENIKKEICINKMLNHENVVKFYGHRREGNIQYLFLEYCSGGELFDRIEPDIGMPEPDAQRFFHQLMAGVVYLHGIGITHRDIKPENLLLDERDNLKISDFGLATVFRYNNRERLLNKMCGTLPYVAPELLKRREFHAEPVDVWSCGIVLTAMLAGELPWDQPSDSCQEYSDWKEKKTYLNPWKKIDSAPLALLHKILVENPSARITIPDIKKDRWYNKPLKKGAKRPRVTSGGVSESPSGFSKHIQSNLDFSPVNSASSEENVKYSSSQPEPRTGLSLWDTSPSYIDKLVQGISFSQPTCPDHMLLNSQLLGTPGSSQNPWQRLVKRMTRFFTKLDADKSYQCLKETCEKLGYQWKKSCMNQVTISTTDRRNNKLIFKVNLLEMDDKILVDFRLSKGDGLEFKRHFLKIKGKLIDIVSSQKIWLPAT

[22] = molecular target: Serine/threonine-protein kinase PLK1 (Homo sapiens) (UniProt P53350); assay: Inhibition of human Plk1 assessed as residual activity at 1 uM relative to control
[23] = molecular target: T2, Aurora kinase A (Homo sapiens) (UniProt O14965); assay: Inhibition of Aurora-A (unknown origin) assessed as residual activity at 1 uM relative to control
T2 sequence (whole entry): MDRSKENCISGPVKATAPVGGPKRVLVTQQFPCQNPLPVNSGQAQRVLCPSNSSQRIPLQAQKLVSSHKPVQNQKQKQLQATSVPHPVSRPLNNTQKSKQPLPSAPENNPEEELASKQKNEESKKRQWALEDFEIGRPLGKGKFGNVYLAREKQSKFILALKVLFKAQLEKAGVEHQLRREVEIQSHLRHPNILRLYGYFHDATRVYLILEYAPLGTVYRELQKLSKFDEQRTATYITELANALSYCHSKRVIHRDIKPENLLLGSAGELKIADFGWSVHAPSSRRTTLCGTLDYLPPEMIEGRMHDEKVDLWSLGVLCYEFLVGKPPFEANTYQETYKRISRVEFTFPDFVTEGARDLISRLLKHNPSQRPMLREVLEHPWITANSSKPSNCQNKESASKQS

MCF7 [24] = assay: Cell cycle arrest in human MCF7 cells assessed as accumulation at G2/M phase at 0.25 uM after 24 hrs using propidium iodide staining by FACS analysis (reference value: 22.13%); format: functional

- Activity [1]: 97%
- Activity [2]: 97%
- GI50 (SK-MEL-28): 2830 nM
- Activity [3]: 95%
- Activity [4]: 76%
- Activity [5]: 89%
- Activity [7]: 127%
- Activity [8]: 105%
- Activity [9]: 93%
- Activity [10]: 102%
- Activity [11]: 106%
- Activity [12]: 98%
- Activity [13]: 64%
- Activity [14]: 93%
- Activity [15]: 99%
- Activity [16]: 106%
- Activity [17]: 83%
- Activity [18]: 76%
- Activity [19]: 122%
- Activity [20]: 73%
- Activity [21]: 107%
- Activity [22]: 101%
- Activity [23]: 85%
Structure (SMILES): O=C1Nc2ncccc2/C1=C1/Nc2ncccc2C1=O
- GI50 (TK-10): 2270 nM
- Activity (MCF7 [6]): 58.28%
- GI50 (SNB-75): 1580 nM
- Activity (MCF7 [24]): 21.66%
